{
  "source": "ChEMBL document CHEMBL4308887",
  "about": "“Synthesis and biological evaluation of clovamide analogues with catechol functionality as potent Parkinson's disease agents in vitro and in vivo” (Bioorg Med Chem Lett, 2019)",
  "key": {"[1]": {"test_system": "SH-SY5Y", "experiment": "Protection against H2O2-induced apoptosis in human SH-SY5Y cells assessed as improvement in nuclear fragmentation at 1 to 10 uM preincubated for 6 hrs followed by H2O2 addition and measured after 24 hrs by Hoechst 33342 staining based inverted microscopic analysis", "assay_type": "functional, cell-based", "in_short": "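Hoechst 33342 nuclear staining after pretreatment and 600 μM H₂O₂. Nuclear fragmentation and DNA condensation were scored visually.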"}, "[2]": {"experiment": "Activation of PI3K/Akt/mTOR signaling in human SH-SY5Y cells assessed as up regulation of H2O2-induced HO-1 expression at 10 uM preincubated for 6 hrs followed by H2O2 addition and after 24 hrs in presence of JNK inhibitor SP600125 by Western blot analysis", "assay_type": "cell-based", "in_short": "(§1)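 SH-SY5Y cells preincubated 1 h with one inhibitor: SB203580 10 μM, LY294002 5 μM, U0126 10 μM, SP600125 5 μM or rapamycin 100 nM. Then 1 (10 μM) for 6 h, then 600 μM H₂O₂. HO-1 measured by western blot and densitometry. Mean ± S.E.M., three independent experiments.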"}, "[3]": {"experiment": "Activation of PI3K/Akt/mTOR signaling in human SH-SY5Y cells assessed as up regulation of HO-1 expression at 10 uM after 24 hrs by Western blot analysis relative to control", "assay_type": "cell-based", "in_short": "(§2)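 HO-1 western blot in SH-SY5Y cells incubated 24 h with 1 at 0.1, 1 or 10 μM, without H₂O₂. Band densitometry expressed as % of control. Mean ± S.E.M. from three independent experiments.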"}, "[4]": {"test_system": "SH-SY5Y", "experiment": "Protection against H2O2-induced mitochondrial dysfunction in human SH-SY5Y cells assessed as mitochondrial membrane potential at 10 uM preincubated for 6 hrs followed by H2O2 addition and measured after 24 hrs by Rh123 staining based flow cytometry (reference value: 26.31 +/- 3.32%)", "assay_type": "functional", "in_short": "(§3)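 ΔΨm examined by inverted fluorescence microscopy and flow cytometry after pretreatment (1, 10 μM) and 600 μM H₂O₂. Reported as % of control. Mean ± S.E.M., three independent experiments.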"}, "[5]": {"test_system": "Mus musculus", "experiment": "Anti-parkinson's activity in MPTP-induced C57Bl/6 mouse model of Parkinson's disease assessed as decrease in cleaved caspase3 expression in substantia nigra at 10 to 20 mg/kg, ig pretreated for 10 days followed by MPTP challenge measured 10 days post MPTP addition by Western blot analysis", "assay_type": "functional, organism-based", "in_short": "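Substantia nigra from MPTP mice. Bax, Bcl-2 and cleaved caspase-3 measured by western blot, with Bcl-2/Bax ratio by densitometry. Mean ± S.D., n = 6 mice/group.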"}, "[6]": {"test_system": "Mus musculus", "experiment": "Anti-parkinson's activity in MPTP-induced C57Bl/6 mouse model of Parkinson's disease assessed as reduction in MDA level in substantia nigra administered intragastrically pretreated for 10 days followed by MPTP challenge measured 10 days post MPTP addition by thiobarbituric acid method", "assay_type": "functional, organism-based", "in_short": "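Striatum and SNpc from MPTP-treated mice dosed orally with 1 at 10 or 20 mg/kg. MDA level and SOD activity measured. Mean ± S.D., n = 6 mice/group.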"}, "[7]": {"experiment": "Activation of PI3K/Akt/mTOR signaling in human SH-SY5Y cells assessed as up regulation of H2O2-induced HO-1 expression at 10 uM preincubated for 6 hrs followed by H2O2 addition and after 24 hrs in presence of PI3K/Akt/mTOR inhibitor rapamycin by Western blot analysis", "assay_type": "cell-based", "in_short": "as §1"}, "[8]": {"test_system": "Mus musculus", "experiment": "Anti-parkinson's activity in MPTP-induced C57Bl/6 mouse model of Parkinson's disease assessed as increase in tyrosine hydroxylase expression in striatum at 10 to 20 mg/kg, ig pretreated for 10 days followed by MPTP challenge measured 10 days post MPTP addition by Western blot analysis", "assay_type": "functional, organism-based", "in_short": "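Tissue taken 10 days after MPTP injection from mice dosed orally with 1 (10 or 20 mg/kg). TH in SNpc and striatum by western blot, and by DAB immunostaining. Three of the mice per group analysed. Mean ± S.D., n = 6 mice/group.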"}, "[9]": {"test_system": "SH-SY5Y", "experiment": "Protection against H2O2-induced apoptosis in human SH-SY5Y cells assessed as late apoptotic cells at 1 uM preincubated for 6 hrs followed by H2O2 addition and measured after 24 hrs by Annexin V-FITC/propidium iodide staining based flow cytometry (reference value: 77.5%)", "assay_type": "functional"}, "[10]": {"test_system": "SH-SY5Y", "experiment": "Induction of apoptosis in non-stimulated human SH-SY5Y cells assessed as late apoptotic cells at 10 uM measured after 6 hrs by Annexin V-FITC/propidium iodide staining based flow cytometry (reference value: 2.3%)", "assay_type": "cell-based"}, "[11]": {"test_system": "Mus musculus", "experiment": "Anti-parkinson's activity in MPTP-induced C57Bl/6 mouse model of Parkinson's disease assessed as decrease in cleaved caspase3 expression in striatum at 10 to 20 mg/kg, ig pretreated for 10 days followed by MPTP challenge measured 10 days post MPTP addition by Western blot analysis", "assay_type": "functional, organism-based"}, "[12]": {"test_system": "SH-SY5Y", "experiment": "Induction of apoptosis in non-stimulated human SH-SY5Y cells assessed as effect on ratio of Bax/Bcl2 expression at 1 to 10 uM measured after 6 hrs by Western blot analysis", "assay_type": "cell-based", "in_short": "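Bax, Bcl-2 and cleaved caspase-3 measured by western blot in SH-SY5Y cells given 1 alone, with β-actin as internal standard. Mean ± S.E.M. of three independent experiments.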"}, "[13]": {"test_system": "SH-SY5Y", "experiment": "Protection against H2O2-induced apoptosis in human SH-SY5Y cells assessed as decrease in ratio of Bax/Bcl2 expression preincubated for 6 hrs followed by H2O2 addition and measured after 24 hrs by Western blot analysis", "assay_type": "functional, cell-based", "in_short": "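Western blot of Bax, Bcl-2 and cleaved caspase-3 in SH-SY5Y after pretreatment (1, 10 μM) and 600 μM H₂O₂. β-actin internal standard; Bax/Bcl-2 ratio from densitometry. Mean ± S.E.M., three independent experiments.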"}, "[14]": {"test_system": "SH-SY5Y", "experiment": "Protection against H2O2-induced oxidative stress in human SH-SY5Y cells assessed as reactive oxygen species level at 1 uM preincubated for 6 hrs followed by H2O2 addition and measured after 24 hrs by DHE dye based flow cytometry (reference value: 18.6%)", "assay_type": "functional"}, "[15]": {"test_system": "SH-SY5Y", "experiment": "Protection against H2O2-induced mitochondrial dysfunction in human SH-SY5Y cells assessed as mitochondrial membrane potential at 1 uM preincubated for 6 hrs followed by H2O2 addition and measured after 24 hrs by Rh123 staining based flow cytometry (reference value: 26.31 +/- 3.32%)", "assay_type": "functional", "in_short": "as §3"}, "[16]": {"experiment": "MRT in Sprague-Dawley rat at 25 mg/kg, po by LC-MS/MS analysis", "assay_type": "ADME, organism-based", "conditions": "in vivo", "in_short": "(§4)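 Male Sprague–Dawley rats dosed with 1 at 5 mg/kg i.v. (vehicle 5% DMSO, 2% F68, 93% saline) or 25 mg/kg p.o. (0.5% methylcellulose with 1% Tween 80). Orbital blood sampled at 0.083–24 h, 12 time points. Plasma PK parameters derived. Mean ± SD, n = 3.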"}, "[17]": {"experiment": "Activation of PI3K/Akt/mTOR signaling in human SH-SY5Y cells assessed as up regulation of HO-1 expression at 1 uM after 24 hrs by Western blot analysis relative to control", "assay_type": "cell-based", "in_short": "as §2"}, "[18]": {"experiment": "Half life in Sprague-Dawley rat at 25 mg/kg, po by LC-MS/MS analysis", "assay_type": "ADME, organism-based", "conditions": "in vivo", "in_short": "as §4"}, "[19]": {"test_system": "SH-SY5Y", "experiment": "Protection against H2O2-induced apoptosis in human SH-SY5Y cells assessed as late apoptotic cells at 10 uM preincubated for 6 hrs followed by H2O2 addition and measured after 24 hrs by Annexin V-FITC/propidium iodide staining based flow cytometry (reference value: 3.5%)", "assay_type": "functional"}},
  "note": "The source made the active and inactive calls. The calls are words filed in the database; no cut-off is given here.",
  "data": [
    {"smiles": "COC(=O)[C@H](Cc1ccccc1)NC(=O)/C=C/c1ccc(O)c(O)c1", "note": "[N-CAFFEOYL-PHENYLALANINE METHYL ESTER]", "values": [
      {"measurement": "Activity", "setting": "[1]", "result": "Active"},
      {"measurement": "Activity", "setting": "[2]", "result": "Active"},
      {"measurement": "Activity", "setting": "[3]", "result": 206, "unit": "%"},
      {"measurement": "Activity", "setting": "[4]", "result": 98.3, "unit": "%"},
      {"measurement": "Activity", "setting": "[5]", "result": "Active"},
      {"measurement": "Activity", "setting": "[6]", "result": "Dose-dependent effect"},
      {"measurement": "Activity", "setting": "[7]", "result": "inactive"},
      {"measurement": "Activity", "setting": "[8]", "result": "Active"},
      {"measurement": "Activity", "setting": "[9]", "result": 17.8, "unit": "%"},
      {"measurement": "Activity", "setting": "[10]", "result": 2.7, "unit": "%"},
      {"measurement": "Activity", "setting": "[11]", "result": "Active"},
      {"measurement": "Activity", "setting": "[12]", "result": "Non-Toxic"},
      {"measurement": "Activity", "setting": "[13]", "result": "Dose-dependent effect"},
      {"measurement": "Activity", "setting": "[14]", "result": 14, "unit": "%"},
      {"measurement": "Activity", "setting": "[15]", "result": 79.4, "unit": "%"},
      {"measurement": "MRT", "setting": "[16]", "result": 3.06, "unit": "h"},
      {"measurement": "Activity", "setting": "[17]", "result": 155, "unit": "%"},
      {"measurement": "half-life", "setting": "[18]", "result": 2.7, "unit": "h"},
      {"measurement": "Activity", "setting": "[19]", "result": 1.5, "unit": "%"}
    ]}
  ]
}
